Compound activity deposited in PubChem BioAssay by The Scripps Research Institute Molecular Screening Center.
NPY1 pot ag = potentiators or agonists of human neuropeptide Y receptor Y1. activation, % at 3.6 µM. AID 1304. NPY-Y1 expressing cells, potentiator/agonist activation. P25929. hit rate 0.37% among 220,000; in the data active means activation above about 33%, passing the limit was not always enough;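 further: cells stimulated with NPY at EC10 then isoproterenol at EC100; 0% = low agonist plus stimulus and 100% = saturating agonist plus stimulus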
Target sequence (P25929 whole entry, looked up): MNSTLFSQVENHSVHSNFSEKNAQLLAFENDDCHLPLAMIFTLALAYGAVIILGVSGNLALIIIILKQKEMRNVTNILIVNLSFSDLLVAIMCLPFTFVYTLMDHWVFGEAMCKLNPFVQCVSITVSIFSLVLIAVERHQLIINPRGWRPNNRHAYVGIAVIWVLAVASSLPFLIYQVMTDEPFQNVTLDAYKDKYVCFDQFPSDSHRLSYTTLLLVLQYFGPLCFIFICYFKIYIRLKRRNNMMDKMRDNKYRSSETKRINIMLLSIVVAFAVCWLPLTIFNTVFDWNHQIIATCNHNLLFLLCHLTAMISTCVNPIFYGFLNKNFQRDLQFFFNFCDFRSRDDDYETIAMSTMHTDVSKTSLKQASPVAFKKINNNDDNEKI
S1P4 antagonist = human S1P4 receptor antagonism; O95977; S1P4-expressing cells, antagonist mode, reporter read-out; inhibition, % at 4.98 µM; hit rate 0.26% among 220,000; AID 1510; in the data active means inhibition above about 29%;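 further: 0% = wells stimulated with agonist and 100% = vehicle wells without agonist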
NPY-Y2 antag = antagonists of human neuropeptide Y receptor Y2. inhibition, % at 2.7 µM. NPY-Y2 expressing cells, antagonist mode. hit rate 0.99% among 140,000. P49146; in the data active means inhibition above about 17%;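 further: 0% = vehicle with agonist challenge and 100% = reference antagonist with challenge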
S1P4 agonist = human S1P4 receptor agonism; AID 1509; S1P4-expressing cell line, agonist reporter assay; activation, % at 4.98 µM; O95977; hit rate 0.35% among 220,000; in the data active means activation above about 11%;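 further: 0% = DMSO vehicle and 100% = reference agonist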
NPY2 pot ag = potentiators or agonists of human neuropeptide Y receptor Y2; cells expressing NPY-Y2, potentiator/agonist read-out; hit rate 0.45% among 220,000; AID 1359; P49146; activation, % at 3.6 µM; in the data active means activation above about 27%;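 further: cells stimulated with NPY near EC25 plus isoproterenol at EC100; 0% = vehicle plus submaximal agonist and 100% = vehicle plus saturating agonist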
NPY-Y1 antag = NPY-Y1 (human) receptor antagonism; P25929; HEK293-CNG Y1 cells, membrane potential fluorescence; NPY at EC95, then isoproterenol; inhibition, % at 3.6 µM; hit rate 1% among 200,000;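 active means inhibition above the campaign mean inhibition of all tested compounds plus 3 SD, cut at about 20% in these data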;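 further: 0% = DMSO wells given NPY plus isoproterenol and 100% = isoproterenol alone without NPY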
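material = HEK293 cells with Y1 receptor plus CNG channel | also added = NPY 25 nM then isoproterenol 1 µM plus Ro 20-1724 25 µM | schedule = dye 3 h, compound 60 min room temperature, stimulation 45 min | measured by = membrane potential fluorescence | benchmarks = high control isoproterenol alone, low control NPY with isoproterenol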
NPY-Y1 confirm = human NPY-Y1 potentiation or agonism, confirmation; shares compounds with NPY1 pot ag; activation, % at 3.6 µM; hit rate 20% among 280; cell-based NPY-Y1 potentiator/agonist assay; AID 1546; in the data active means activation above about 45%;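 further: cells challenged with NPY at its EC10 plus isoproterenol stimulus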
NPY-Y2 counter = NPY-Y2 potentiation or agonism as NPY-Y1 counter-screen; hit rate 20% among 280; shares compounds with NPY1 pot ag; HEK293-CNG cells, membrane-potential fluorescence (FLIPR), 1536-well; AID 1649; activation, % at 3.6 µM; in the data active means activation above about 33%
NPY-Y1 agonist = counter-screen for NPY-Y1 potentiators: agonists of human NPY-Y1 | HEK293 Y1-CNGC, membrane potential fluorescence, agonist mode | shares compounds with NPY1 pot ag | activation, % at 3.6 µM | AID 1697 | hit rate 50% among 280;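 active means percent activation above the mean of DMSO-only control wells plus 3 SD of those wells, cut at about 18% in these data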;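 further: cells challenged with isoproterenol plus Ro 20-1724 with no NPY in test wells; Y1 agonism lowers isoproterenol-driven cAMP and reduces probe fluorescence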
NPY-Y2 ag = activates human NPY-Y2, counter-screen for NPY-Y1 hits; shares compounds with NPY1 pot ag; HEK293 Y2-CNGC, membrane potential fluorescence, agonist mode; activation, % at 3.6 µM; hit rate 67% among 280; AID 1698;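 active means activation above the solvent-only control wells' mean plus 3 SD, cut at about 11% in these data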;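 further: 0% = DMSO with isoproterenol and 100% = 40 nM NPY maximal response; agonism lowers cAMP so well fluorescence drops in active wells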
CNGC inh 2 = counter-screen for NPY-Y1 potentiators or agonists: CNG channel inhibitors; HEK293-CNG parental, isoproterenol cAMP, membrane potential fluorescence; AID 1704; shares compounds with NPY1 pot ag; inhibition, % at 3.6 µM; hit rate 42% among 280;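 active means inhibition above the mean of stimulated solvent-only control wells plus 3 SD, cut at about 22% in these data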;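 further: 0% = isoproterenol-stimulated DMSO wells and 100% = unstimulated DMSO wells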
Numbers without * were called inactive; . = no result shown. Hits are enriched below; roughly 2.4% of the tested compounds scored in any of these assays.

SMILES	NPY1 pot ag	S1P4 antagonist	NPY-Y2 antag	S1P4 agonist	NPY2 pot ag	NPY-Y1 antag	NPY-Y1 confirm	NPY-Y2 counter	NPY-Y1 agonist	NPY-Y2 ag	CNGC inh 2
CC(C)COP(=O)(OCC(C)C)C(O)c1ccc(N(C)C)cc1 (configuration not stated)	5.5	8.0	.	0.9	6.5	.	.	.	.	.	.
COc1ccc(/C=C2\Cc3ccccc3C2=O)cc1OC	-15.4	6.5	.	0.1	-2.1	.	.	.	.	.	.
Cc1ccc2c(c1)C(c1ccccc1)CC(=O)O2 (configuration not stated)	-12.4	1.5	.	0.0	-16.3	.	.	.	.	.	.
O=[N+]([O-])c1ccc(/C=C/C2=NN(c3ccccc3)C(c3ccco3)C2)o1 (configuration not stated)	36.2*	-10.8	.	0.8	22.5	-5.8	60.5*	45.0*	56.0*	57.9*	45.2*
CCc1nc(Nc2ccc3c(c2)OCO3)c2oc3ccccc3c2n1	-20.6	6.5	2.4	0.2	10.0	2.5	.	.	.	.	.
CCOC(=O)C1=C(CC)Nc2ccccc2N/C1=N\S(=O)(=O)c1cc(Br)ccc1Br	32.8*	-3.3	.	-0.4	15.5	-2.2	7.1	5.7	4.0	1.2	7.1
COC(=O)[C@@H]1CC[C@H](C)[C@@H](c2ccc(C)cc2)N1C(=O)c1ccc(/C=N/OC[C@@H](O)[C@H]2O[C@@H]3OC(C)(C)O[C@@H]3[C@H]2O)cc1	38.9*	16.5	-0.1	1.4	16.1	-3.2	5.7	0.0	-2.4	6.2	-10.2
CC(C)N(C(=O)c1sc2cc([N+](=O)[O-])ccc2c1Cl)C(C)C	85.1*	2.4	4.4	-0.9	23.2	0.7	8.6	7.4	-1.6	18.1*	5.9
COC(=O)CC1(C(=O)OC)Oc2ccc(Br)cc2C(=O)N1c1cc(Cl)c(Cl)cc1Cl (configuration not stated)	48.9*	0.9	.	-0.3	17.7	.	22.0	4.9	10.2	6.7	19.8
N#CCCC(CCC#N)C1=NCCc2ccccc21	16.7	-11.4	.	0.1	1.8	.	.	.	.	.	.
O=C(c1cc(-c2cccc(O)c2)on1)N1CCN(C(c2ccccc2)c2ccccc2)CC1	32.1*	2.5	1.0	1.0	-5.8	7.8	32.0	5.3	17.5*	15.9*	7.4
CCCCOCCCNC1=NCCCCC1	-16.1	1.4	0.3	-1.4	-8.9	-4.0	.	.	.	.	.
Cc1ccc(S(=O)(=O)n2nc(-c3cccnc3)nc2N)cc1	1.3	-7.8	1.3	-0.6	3.8	4.8	.	.	.	.	.
CC(C)N=c1scc(-c2cccs2)n1/N=C/c1ccc(O)c(O)c1O	52.2*	-13.9	-1.2	17.5*	20.6	-4.2	50.8*	39.2*	52.9*	25.9*	21.0
CCOC(=O)C1=C(CC)Nc2ccccc2N/C1=N\S(=O)(=O)c1ccc2ccccc2c1	5.0	-4.0	.	1.2	-7.7	6.4	.	.	.	.	.
Cc1cc(OCC(=O)Nc2ccc(CN3CCCCC3)cc2)ccc1Cl	-35.2	0.5	.	-2.4	-17.9	10.1	.	.	.	.	.
Cc1cccc2c(=O)cc(C)n(CC(N)=O)c12	7.1	-1.1	.	-0.8	-9.9	.	.	.	.	.	.
CCn1c(SCC(=O)Nc2ccc3c(c2)oc2ccccc23)nnc1-c1ccc(N)cc1	46.3*	-8.7	-3.9	1.9	19.7	0.6	42.8	37.2*	38.3*	42.8*	21.0
Cc1ccc(NC(=O)C(=O)NCc2ccncc2)cc1	-10.4	7.4	.	0.1	6.6	3.5	.	.	.	.	.
